Activity calls are given as the source filed them. The calls are words filed in the database; no cut-off is given here.

Holding throughout (assay type): cell-based
Assay [1] has as its target T1, E3 ubiquitin-protein ligase Mdm2/Histone deacetylase 1 (Homo sapiens) (UniProt Q00987+Q13547). Kind of assay: PROTAC activity at MDM2/HDAC1 in human HCT-116 cells assessed as decrease in HDAC1 abundance by measuring remaining activity at 0.01 uM measured after 24 hrs by Western blot analysis (reference value: 100%). Put shortly:
(§1)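 HCT116 cells seeded in six-well plates for 24 h, then exposed 24 h to compound (0.01–10 μM) or DMSO in fresh medium. Lysis in Tris-HCl/NaCl/NP-40/Triton X-100 with protease inhibitor. Bradford-normalised 30 μg protein per lane. Quantitative Western blot used specific HDAC1, HDAC2, HDAC3, LSD1 or Sin3a antibodies with IRDye secondaries. Abundance compared with DMSO, n = 2 replicates.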

Assay [2] deals with Lysine-specific histone demethylase 1A (Homo sapiens) (UniProt O60341). Kind of assay: Induction of LSD1 degradation in human HCT-116 cells assessed as reduction in LSD1 abundance by measuring remaining activity at 0.025 uM measured after 24 hrs by Western blot analysis (reference value: 100%). Put shortly:
as §1

Assay [3] concerns the target T2, E3 ubiquitin-protein ligase Mdm2/Histone deacetylase 3 (Homo sapiens) (UniProt Q00987+O15379). Kind of assay: PROTAC activity at MDM2/HDAC3 in human HCT-116 cells assessed as induction of HDAC3 degradation at 0.01 to 10 uM by Western blot analysis. The settings on record: dose 0.01-10 µM. On the technique in general: Immunoblotting shows a protein as a band on a membrane.

Assay [4] addresses T2, E3 ubiquitin-protein ligase Mdm2/Histone deacetylase 3 (Homo sapiens). Put plainly: PROTAC activity at MDM2/HDAC3 in human HCT-116 cells assessed as reduction in HDAC3 abundance by measuring remaining activity at 1 uM measured after 24 hrs by Western blot analysis (reference value: 100%). The procedure, abridged: (§2)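 HCT116 cells in DMEM with 10% FBS and glutamine/penicillin/streptomycin at 37 °C, 5% CO2. Seeded 4 × 10^5 cells/well, after 24 h treated 24 h with DMSO or compound in fresh medium. Lysed in Tris-HCl/NaCl/NP-40/Triton X-100 buffer with protease inhibitor, Bradford-quantified, 30 μg protein per lane. Quantitative Western blot with specific HDAC1/2/3 antibodies, IRDye secondaries, infrared imaging, versus DMSO. n = 2 replicates.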

For assay [5], the target named is Lysine-specific histone demethylase 1A (Homo sapiens) (UniProt O60341). Put plainly: Induction of LSD1 degradation in human HCT-116 cells assessed as reduction in LSD1 abundance by measuring remaining activity at 0.25 uM measured after 24 hrs by Western blot analysis (reference value: 100%). The procedure, abridged: as §1
Assay [6] deals with T3, Paired amphipathic helix protein Sin3a (Homo sapiens) (UniProt Q96ST3).
T3 sequence (whole entry): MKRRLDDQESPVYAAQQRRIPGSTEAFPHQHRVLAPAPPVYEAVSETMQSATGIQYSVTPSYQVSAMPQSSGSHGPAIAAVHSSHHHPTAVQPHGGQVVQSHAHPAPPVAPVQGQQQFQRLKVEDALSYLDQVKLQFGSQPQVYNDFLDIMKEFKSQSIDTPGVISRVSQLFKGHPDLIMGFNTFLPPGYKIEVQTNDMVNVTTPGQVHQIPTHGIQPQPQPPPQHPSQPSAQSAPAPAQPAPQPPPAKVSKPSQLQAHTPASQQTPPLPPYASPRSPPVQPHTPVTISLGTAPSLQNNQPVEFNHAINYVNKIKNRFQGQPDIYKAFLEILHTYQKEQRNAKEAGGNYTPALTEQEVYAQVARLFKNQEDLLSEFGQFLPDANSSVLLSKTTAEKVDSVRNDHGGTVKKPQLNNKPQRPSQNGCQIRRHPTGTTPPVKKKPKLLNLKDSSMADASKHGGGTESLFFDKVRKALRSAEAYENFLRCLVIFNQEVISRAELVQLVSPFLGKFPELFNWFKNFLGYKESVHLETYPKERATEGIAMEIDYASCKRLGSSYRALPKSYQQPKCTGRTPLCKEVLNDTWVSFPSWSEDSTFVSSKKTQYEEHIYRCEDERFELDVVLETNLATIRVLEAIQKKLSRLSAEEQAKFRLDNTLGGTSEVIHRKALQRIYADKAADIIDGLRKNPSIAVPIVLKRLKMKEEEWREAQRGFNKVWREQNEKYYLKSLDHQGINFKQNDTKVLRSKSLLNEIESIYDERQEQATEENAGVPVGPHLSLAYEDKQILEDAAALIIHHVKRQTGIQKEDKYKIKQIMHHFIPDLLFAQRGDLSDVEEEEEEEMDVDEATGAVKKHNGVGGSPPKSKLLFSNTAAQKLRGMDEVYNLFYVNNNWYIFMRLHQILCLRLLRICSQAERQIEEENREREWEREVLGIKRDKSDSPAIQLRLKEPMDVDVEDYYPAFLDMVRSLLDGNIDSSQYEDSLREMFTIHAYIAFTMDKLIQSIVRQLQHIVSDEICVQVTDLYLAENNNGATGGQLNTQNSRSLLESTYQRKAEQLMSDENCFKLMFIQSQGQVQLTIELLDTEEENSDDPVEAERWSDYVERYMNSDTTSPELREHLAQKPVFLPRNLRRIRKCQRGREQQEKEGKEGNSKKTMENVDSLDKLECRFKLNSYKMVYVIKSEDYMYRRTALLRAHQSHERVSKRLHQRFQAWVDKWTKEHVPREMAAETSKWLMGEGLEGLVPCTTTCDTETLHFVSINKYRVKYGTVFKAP
Put plainly: Induction of SIN3A degradation in human HCT-116 cells assessed as reduction in SIN3A abundance by measuring remaining activity at 1 uM measured after 24 hrs by Western blot analysis (reference value: 100%). The procedure, abridged:
as §1

Assay [7] deals with T2, E3 ubiquitin-protein ligase Mdm2/Histone deacetylase 3 (Homo sapiens). Put plainly: PROTAC activity at MDM2/HDAC3 in human HCT-116 cells assessed as reduction in HDAC3 abundance by measuring remaining activity at 0.05 uM measured after 24 hrs by Western blot analysis. The procedure, abridged:
as §2

For assay [8], the target named is T4, E3 ubiquitin-protein ligase Mdm2/Histone deacetylase 2 (Homo sapiens) (UniProt Q00987+Q92769). Put plainly: PROTAC activity at MDM2/HDAC2 in human HCT-116 cells assessed as decrease in HDAC2 abundance by measuring remaining activity at 5 uM measured after 24 hrs by Western blot analysis (reference value: 100%). The procedure, abridged: as §1
The target of assay [9] is T3, Paired amphipathic helix protein Sin3a (Homo sapiens). Put plainly: Induction of SIN3A degradation in human HCT-116 cells assessed as reduction in SIN3A abundance by measuring remaining activity at 0.05 uM measured after 24 hrs by Western blot analysis (reference value: 100%). The procedure, abridged:
as §1

In assay [10] the target is T1, E3 ubiquitin-protein ligase Mdm2/Histone deacetylase 1 (Homo sapiens). Kind of assay: PROTAC activity at MDM2/HDAC1 in human HCT-116 cells assessed as decrease in HDAC1 abundance by measuring remaining activity at 2.5 uM measured after 24 hrs by Western blot analysis (reference value: 100%). Put shortly: as §1
The target of assay [11] is T4, E3 ubiquitin-protein ligase Mdm2/Histone deacetylase 2 (Homo sapiens). Put plainly: PROTAC activity at MDM2/HDAC2 in human HCT-116 cells assessed as decrease in HDAC2 abundance by measuring remaining activity at 2.5 uM measured after 24 hrs by Western blot analysis (reference value: 100%). Put shortly:
as §1

Assay [12] deals with Lysine-specific histone demethylase 1A (Homo sapiens) (UniProt O60341). Kind of assay: Induction of LSD1 degradation in human HCT-116 cells assessed as reduction in LSD1 abundance by measuring remaining activity at 0.01 uM measured after 24 hrs by Western blot analysis (reference value: 100%). Put shortly: as §1

T2 sequence (O15379 whole entry, looked up): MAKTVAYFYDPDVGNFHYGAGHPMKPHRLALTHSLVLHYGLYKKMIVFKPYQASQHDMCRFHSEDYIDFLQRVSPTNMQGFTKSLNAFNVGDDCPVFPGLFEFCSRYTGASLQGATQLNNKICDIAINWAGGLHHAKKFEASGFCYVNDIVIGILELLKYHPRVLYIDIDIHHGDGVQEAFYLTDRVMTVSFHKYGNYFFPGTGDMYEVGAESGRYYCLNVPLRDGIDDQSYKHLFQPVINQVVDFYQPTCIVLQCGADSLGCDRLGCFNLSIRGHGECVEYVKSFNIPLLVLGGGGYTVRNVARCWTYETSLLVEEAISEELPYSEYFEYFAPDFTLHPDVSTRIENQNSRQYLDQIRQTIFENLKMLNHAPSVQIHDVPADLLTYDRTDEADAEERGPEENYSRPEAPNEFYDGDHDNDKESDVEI
T2 sequence (Q00987 whole entry, looked up): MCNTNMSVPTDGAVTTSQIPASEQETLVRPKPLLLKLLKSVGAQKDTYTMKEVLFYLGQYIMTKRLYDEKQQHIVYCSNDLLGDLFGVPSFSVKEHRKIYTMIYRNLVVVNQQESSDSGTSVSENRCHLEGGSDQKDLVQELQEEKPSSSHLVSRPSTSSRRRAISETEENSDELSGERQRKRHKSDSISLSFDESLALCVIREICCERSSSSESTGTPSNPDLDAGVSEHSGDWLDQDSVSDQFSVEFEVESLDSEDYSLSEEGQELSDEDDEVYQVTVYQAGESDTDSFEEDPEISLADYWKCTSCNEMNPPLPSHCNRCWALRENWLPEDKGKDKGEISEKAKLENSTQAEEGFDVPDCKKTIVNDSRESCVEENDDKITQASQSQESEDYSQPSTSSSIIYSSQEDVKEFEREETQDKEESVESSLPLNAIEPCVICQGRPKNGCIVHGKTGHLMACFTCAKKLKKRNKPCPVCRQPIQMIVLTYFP
T4 sequence (Q00987 whole entry, looked up): as above
T4 sequence (Q92769 whole entry, looked up): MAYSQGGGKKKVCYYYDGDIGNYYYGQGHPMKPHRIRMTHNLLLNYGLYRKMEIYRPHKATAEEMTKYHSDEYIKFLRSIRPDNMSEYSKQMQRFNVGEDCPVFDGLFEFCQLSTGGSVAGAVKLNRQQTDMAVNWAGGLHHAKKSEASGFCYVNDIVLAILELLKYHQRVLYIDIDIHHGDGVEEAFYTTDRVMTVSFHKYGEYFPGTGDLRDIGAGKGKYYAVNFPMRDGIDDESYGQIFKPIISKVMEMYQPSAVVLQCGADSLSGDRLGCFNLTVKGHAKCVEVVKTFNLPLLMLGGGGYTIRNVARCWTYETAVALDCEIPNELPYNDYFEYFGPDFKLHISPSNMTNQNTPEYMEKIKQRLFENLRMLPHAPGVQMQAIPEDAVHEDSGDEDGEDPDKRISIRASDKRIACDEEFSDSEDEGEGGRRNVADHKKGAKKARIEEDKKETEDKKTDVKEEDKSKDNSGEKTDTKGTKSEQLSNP
T1 sequence (Q00987 whole entry, looked up): as the sequence (Q00987 whole entry, looked up) above
T1 sequence (Q13547 whole entry, looked up): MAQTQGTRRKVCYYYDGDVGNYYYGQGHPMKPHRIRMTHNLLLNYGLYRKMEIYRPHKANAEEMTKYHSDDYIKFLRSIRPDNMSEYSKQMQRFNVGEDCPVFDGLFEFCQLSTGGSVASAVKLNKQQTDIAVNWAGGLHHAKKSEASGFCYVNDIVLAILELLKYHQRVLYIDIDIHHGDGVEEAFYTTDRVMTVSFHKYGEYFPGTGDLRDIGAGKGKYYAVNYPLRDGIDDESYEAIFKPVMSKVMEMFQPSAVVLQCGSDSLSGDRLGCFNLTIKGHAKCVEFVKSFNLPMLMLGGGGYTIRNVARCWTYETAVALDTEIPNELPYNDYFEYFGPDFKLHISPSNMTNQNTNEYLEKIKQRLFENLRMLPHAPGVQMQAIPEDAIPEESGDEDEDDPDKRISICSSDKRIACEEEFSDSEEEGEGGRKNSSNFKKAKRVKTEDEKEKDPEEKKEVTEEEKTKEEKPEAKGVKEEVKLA

With `COc1cc(C(=O)NCCOCCOCCOCCOCCC(=O)Nc2ccc(C(=O)Nc3ccccc3N)cc2)ccc1NC(=O)[C@@H]1N[C@@H](CC(C)(C)C)[C@](C#N)(c2ccc(Cl)cc2F)[C@H]1c1cccc(Cl)c1F`, the Activity is 108% in assay [1]; 102% in [2]; 104% in assay [4]; 95% in assay [5]; 70% in assay [6]; 105% in [7]. The Activity in assay [8] is 69%; in assay [9] it was 103%; in assay [10], 39%; in assay [11], 72%; in [12] it was 104%. Also, the outcome in [3] was inactive.

(Values after ChEMBL document CHEMBL5357024, “MDM2 Antagonist Idasanutlin Reduces HDAC1/2 Abundance and Corepressor Partners but Not HDAC3” (ACS Med Chem Lett, 2024).)
